One may read the pKb as the negative decadic logarithm of the Kb, by convention in mol/L. What is called inhibition is the relative decrease from the control value, in per cent. For orientation: Kd means the concentration at which binding is half-saturated. For orientation: Ki means the dissociation constant of the complex between target and ligand, obtained from inhibition or displacement.

Results on 32 compounds are retold here after ChEMBL document CHEMBL4118112, “Synthesis and Evaluation of the First Fluorescent Antagonists of the Human P2Y2 Receptor Based on AR-C118925” (J Med Chem, 2018).

The structures appear in SMILES notation. Active and inactive are the calls of the source. The calls are words filed in the database; no cut-off is given here.

Series [1] has as its target T1, P2Y purinoceptor 2 (Homo sapiens, UniProt P41231). Kind of series: Antagonist activity at human P2Y2R expressed in human 1321N1 cells assessed as inhibition of UTPgammaS-activated calcium-mobilization preincubated for 45 mins measured every 1.52 secs for 200 secs after the addition of UTPgammaS at 15 secs by fluo-4AM-based fluorescence assay. The series is classed as functional, cell-based. Summed up: (§1)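 hP2Y2R in 1321N1 astrocytoma cells. Calcium mobilization was driven by UTPγS. Single-concentration lines: compound at 10 µM, inhibition scored against the 0.1 µM UTPγS response (n=3). For the pKb line, the UTPγS concentration-response curve was run with a single antagonist concentration added, and pKb was calculated from the curve shift with the Gaddum equation.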

The target of series [2] is T1, P2Y purinoceptor 2. The series is described as follows: Antagonist activity at human P2Y2R expressed in human 1321N1 cells assessed as inhibition of UTPgammaS-activated calcium-mobilization at 10 uM preincubated for 45 mins measured every 1.52 secs for 200 secs after the addition of UTPgammaS at 15 secs by fluo-4AM-based fluorescence assay relative to UTPgammaS. The series is classed as functional, cell-based. Summed up:
as §1

For series [3], the target named is T1, P2Y purinoceptor 2. Kind of series: Displacement of (E)-2-((5-(7-Chloro-2-((3-((2-(6-(3-(5,5-difluoro-7,9-dimethyl-5H-5-lambda4,6-lambda4-dipyrrolo[1,2-c:2,1-f ][1,3,2]diazaborinin-3-yl)-propanamido)hexanamido)ethyl)amino)-3-oxopropyl)amino)-4Hbenzo[5,6]cyclohepta[1,2-d]thiazol-4-yl)-2-oxo-4-thioxo-3,4-dihydropyrimidin-1(2H)-yl)methyl)-N-(1H-tetrazol-5-yl)thiazole-4-carboxamide from human N-terminal NLuc-tagged P2Y2R expressed in human 1321N1 cells incubated for 1 hr by furimazine-based NanoBRET assay. The series is classed as cell-based. A digest of the protocol:
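Competition binding in 1321N1 cells expressing N-terminal NanoLuc-hP2Y2R. The fluorescent tracer was used at 1 µM (or the bodipy A tracer at 100 nM) against increasing concentrations of unlabeled ligand. After furimazine addition the BRET signal was read and pKi estimated; mean ± SEM of separate experiments.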
In general terms: In BRET a luciferase serves as donor, and the signal depends on an acceptor being close.

Series [4] deals with T1, P2Y purinoceptor 2. Kind of series: Binding affinity to recombinant human N-terminal NLuc-tagged P2Y2R expressed in human 1321N1 cells incubated for 1 hr in presence of AR-C118925 by furimazine-based NanoBRET assay. The series is classed as cell-based. Summed up: (§2)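 N-terminally NanoLuc-tagged hP2Y2R was stably expressed in 1321N1 cells. Cells were treated with increasing concentrations of fluorescent conjugate, or a fixed 10 µM for screening, with or without 10 µM AR-C118925 to define nonspecific binding. Furimazine substrate was then added and the BRET signal read. pKd came from saturation binding curves; mean ± SEM of separate experiments.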

Series [5] deals with T1, P2Y purinoceptor 2. Kind of series: Binding affinity to recombinant human N-terminal NLuc-tagged P2Y2R expressed in human 1321N1 cells at 10 uM incubated for 1 hr in presence of AR-C118925 by furimazine-based NanoBRET assay. The series is classed as cell-based. A digest of the protocol: as §2
The target in series [6] is T1, P2Y purinoceptor 2. Kind of series: Antagonist activity at human P2Y2R expressed in human 1321N1 cells assessed as inhibition of UTPgammaS-activated calcium-mobilization at 10 uM preincubated for 45 mins measured every 1.52 secs for 200 secs after the addition of UTPgammaS at 15 secs by fluo-4AM-based fluorescence assay. The series is classed as functional, cell-based. Summed up:
as §1

For series [7], the target named is T1, P2Y purinoceptor 2. The series is described as follows: Binding affinity to human P2Y2R expressed in human 1321N1 cells assessed as localized membrane fluorescence at 100 nM after 30 mins by confocal microscopy. The series is classed as cell-based. A digest of the protocol: (§3)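 1321N1 astrocytoma cells expressing untagged hP2Y2R were given 100 nM fluorescent ligand and incubated 30 min at 37°C, with or without 10 µM AR-C118925 (1). Single equatorial confocal images were then taken with the fluorescent ligand and/or antagonist still present. Membrane and intracellular fluorescence were examined; images are representative of 4 experiments.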

The target of series [8] is T1, P2Y purinoceptor 2. Kind of series: Binding affinity to human P2Y2R expressed in human 1321N1 cells assessed as localized membrane fluorescence at 100 nM after 30 mins in presence of AR-C118925 by confocal microscopy. Format: cell-based. A digest of the protocol:
as §3

Series [9] can be described thus: Drug uptake in human 1321N1 cells assessed as intracellular fluorescence at 100 nM after 30 mins by confocal microscopy. The conditions noted are these: 0.5 h, 0.1 µM. Format: ADME, cell-based. Summed up: as §3

T1 sequence (P41231 whole entry): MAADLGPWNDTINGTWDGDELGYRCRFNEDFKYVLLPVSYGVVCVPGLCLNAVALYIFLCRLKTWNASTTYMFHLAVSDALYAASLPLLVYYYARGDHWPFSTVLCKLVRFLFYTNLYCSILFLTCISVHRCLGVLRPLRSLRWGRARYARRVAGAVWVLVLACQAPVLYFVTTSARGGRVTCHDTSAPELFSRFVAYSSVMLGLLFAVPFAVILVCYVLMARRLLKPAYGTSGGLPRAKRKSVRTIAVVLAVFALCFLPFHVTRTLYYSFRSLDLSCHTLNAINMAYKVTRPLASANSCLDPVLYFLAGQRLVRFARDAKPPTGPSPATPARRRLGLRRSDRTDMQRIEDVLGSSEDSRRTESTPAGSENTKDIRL

In the case of `CCOCCNc1nc2c(s1)C=Cc1cc(Cl)ccc1[C@@H]2c1cn(C)c(=O)[nH]c1=S`, in series [1], the negative logarithm of the Kb (pKb) was less than 5. For the same compound, the inhibition in [2] is less than 50%; in series [3], “Dose-dependent effect”.
Turning to `O=C(CCNc1nc2c(s1)C=Cc1cc(Cl)ccc1C2c1cn(Cc2nc(C(=O)Nc3nnn[nH]3)cs2)c(=O)[nH]c1=S)NCCNC(=O)COc1ccc(/C=C/C2=[N+]3C(=Cc4ccc(-c5cccs5)n4[B-]3(F)F)C=C2)cc1` (configuration not stated), the Kd in [4] is 891 nM.
Regarding `CN1CCN(c2nc3c(s2)C=Cc2cc(Cl)ccc2C3c2cn(C)c(=O)[nH]c2=S)CC1` (configuration not stated), the inhibition in [2] was less than 50%.
As to `O=c1[nH]c(=S)c(C2c3ccccc3CCc3ccccc32)cn1[C@@H]1O[C@H](COP(=O)(O)OP(=O)(O)C(Cl)(Cl)P(=O)(O)O)[C@@H](O)[C@H]1O`, the pKb in [1] is 6.59. Further, in series [3], the Ki is 83.2 nM and the inhibition entry was “Dose-dependent effect”.
`COCCNc1nc2c(s1)C=Cc1cc(Cl)ccc1C2c1cn(C)c(=O)[nH]c1=S` (stereo in doubt; 21): the pKb in series [1] is 5.82.
Same read-out and setting: in the case of `CC(C)OCCNc1nc2c(s1)C=Cc1cc(Cl)ccc1C2c1cn(C)c(=O)[nH]c1=S` (configuration not stated) it was 6.49; in that of `CCOCCNc1nc2c(s1)C=Cc1cc(Cl)ccc1C2c1cn(C)c(=O)[nH]c1=S` (racemic), 6.73; in that of `COCCNc1nc2c(s1)C=Cc1cc(Cl)ccc1C2c1cn(C)c(=O)[nH]c1=S` (stereo in doubt; 20), 6.63.
Turning to `Cn1cc(C2c3ccc(Cl)cc3C=Cc3sc(Nc4ccccc4)nc32)c(=S)[nH]c1=O` (configuration not stated), the inhibition in series [2] is less than 50%.
As to `Cc1ccc2c(c1)C=Cc1cc(C)ccc1C2c1cn(Cc2cc(C(=O)NCCOCCOCCNC(=O)COc3ccc(/C=C/C4=[N+]5C(=Cc6ccc(-c7cccs7)n6[B-]5(F)F)C=C4)cc3)cc(C(=O)Nc3nnn[nH]3)c2)c(=O)[nH]c1=S`, the Kd in series [4] is 759 nM.
On to `Cn1cc(C2c3ccc(Cl)cc3C=Cc3sc(NCCc4ccccc4)nc32)c(=S)[nH]c1=O` (configuration not stated), for which, in series [2], the inhibition was less than 50%.
For the compound `Cc1ccc2c(c1)C=Cc1cc(C)ccc1C2c1cn(Cc2ccc(C(=O)Nc3nnn[nH]3)o2)c(=O)[nH]c1=S`, the inhibition result in series [3] is “Dose-dependent effect”.
`Cn1cc(C2c3ccc(Cl)cc3C=Cc3sc(NCCOc4ccccc4)nc32)c(=S)[nH]c1=O` (configuration not stated): the inhibition in series [2] is less than 50%.
For the compound `Cc1cc(C)n2c1C=C1C=CC(CCC(=O)NCCCCCC(=O)NCCOCCOCCNC(=O)CCNc3nc4c(s3)C=Cc3cc(Cl)ccc3C4c3cn(C)c(=O)[nH]c3=S)=[N+]1[B-]2(F)F` (configuration not stated), the Kd in [4] was 4170 nM. In addition, in series [5], the outcome was Active.
`Cn1cc(C2c3ccc(Cl)cc3C=Cc3sc(NCc4ccccc4)nc32)c(=S)[nH]c1=O` (configuration not stated): the inhibition in [2] was less than 50%.
`Cc1cc(C)n2c1C=C1C=CC(CCC(=O)NCCCCCC(=O)NCCNC(=O)CCNc3nc4c(s3)C=Cc3cc(Cl)ccc3C4c3cn(C)c(=O)[nH]c3=S)=[N+]1[B-]2(F)F` (configuration not stated): in series [1], the pKb stood at 6.3. The Kd in [4] is 2140 nM. Besides, in series [3], affinity was put at a Ki of 398 nM and the inhibition result was “Dose-dependent effect”. The result in series [5] was Active.
With `Cn1cc(C2c3ccc(Cl)cc3C=Cc3sc(N)nc32)c(=S)[nH]c1=O` (configuration not stated), the pKb in series [1] is 6.56.
`COCCNc1nc2c(s1)C=Cc1cc(Cl)ccc1C2c1cn(C)c(=O)[nH]c1=S` (racemic): the pKb in series [1] came to 6.6.
As for `Cn1cc(C2c3ccc(Cl)cc3C=Cc3sc(N4CCCCC4)nc32)c(=S)[nH]c1=O` (configuration not stated), the inhibition in [2] was less than 50%.
`Cc1ccc2c(c1)C=Cc1cc(C)ccc1C2c1cn(Cc2nc(C(=O)Nc3nnn[nH]3)cs2)c(=O)[nH]c1=S`: the pKb in [1] was 7.11. In series [3], the inhibition constant Ki is 129 nM and the inhibition result is “Dose-dependent effect”.
As to `Cc1nc2c(s1)C=Cc1cc(Cl)ccc1C2c1cn(Cc2nc(C(=O)Nc3nnn[nH]3)cs2)c(=O)[nH]c1=S` (configuration not stated), the pKb in series [1] was 6.48.
In the case of `Cc1ccc2c(c1)C=Cc1cc(C)ccc1C2c1cn(Cc2nc(C(=O)O)cs2)c(=O)[nH]c1=S`, in series [1], the pKb came out at 6.43.
With `Cn1cc(C2c3ccc(Cl)cc3C=Cc3sc(-c4ccccc4)nc32)c(=S)[nH]c1=O` (configuration not stated), in series [2], the inhibition is less than 50%.
With `Cn1cc(C2c3ccc(Cl)cc3C=Cc3sc(N4CCOCC4)nc32)c(=S)[nH]c1=O` (configuration not stated), the inhibition in [2] was less than 50%.
Regarding `Cc1nc2c(s1)C=Cc1cc(Cl)ccc1C2c1cn(C)c(=O)[nH]c1=S` (configuration not stated), the pKb in series [1] was 5.99. Further, in [3], the Ki was 1550 nM and the inhibition entry is “Dose-dependent effect”.
Take `Cc1ccc2c(c1)C=Cc1cc(C)ccc1C2c1cn(C)c(=O)[nH]c1=S`: the inhibition in series [2] was less than 50%.
With `O=C(CCCCCNC(=O)COc1ccc(/C=C/C2=[N+]3C(=Cc4ccc(-c5cccs5)n4[B-]3(F)F)C=C2)cc1)NCCNC(=O)CCNc1nc2c(s1)C=Cc1cc(Cl)ccc1C2c1cn(Cc2nc(C(=O)Nc3nnn[nH]3)cs2)c(=O)[nH]c1=S` (configuration not stated), the Kd in series [4] was 129 nM. Besides, the negative-log Kb (pKb) in series [6] is 5.69. In series [7], the outcome was Active. Also, the result in series [8] was inactive. In addition, the Drug uptake result in series [9] is recorded as “Not Active”.
In the case of `Cc1cc(C)n2c1C=C1C=CC(CCC(=O)NCCNC(=O)CCNc3nc4c(s3)C=Cc3cc(Cl)ccc3C4c3cn(Cc4nc(C(=O)Nc5nnn[nH]5)cs4)c(=O)[nH]c3=S)=[N+]1[B-]2(F)F` (configuration not stated), in [4], the Kd is 89.1 nM.
For `CCOCCNc1nc2c(s1)C=Cc1cc(Cl)ccc1[C@H]2c1cn(C)c(=O)[nH]c1=S`, the pKb in series [1] fell in the range of 6.74 to 6.78. In [3], the inhibition result is “Dose-dependent effect”.
In the case of `O=c1ccn([C@@H]2O[C@H](COP(=O)(O)OP(=O)(O)OP(=O)(O)S)[C@@H](O)[C@H]2O)c(=O)[nH]1` (some centres not stated), in series [3], the Ki is 3470 nM and the inhibition result is “Dose-dependent effect”.
On to `Cc1ccc2c(c1)C=Cc1cc(C)ccc1C2c1cn(Cc2cc(C(=O)NCCNC(=O)COc3ccc(/C=C/C4=[N+]5C(=Cc6ccc(-c7cccs7)n6[B-]5(F)F)C=C4)cc3)cc(C(=O)Nc3nnn[nH]3)c2)c(=O)[nH]c1=S`, for which the Kd in series [4] was 2750 nM.
As for `Cc1cc(C)n2c1C=C1C=CC(CCC(=O)NCCNC(=O)CCNc3nc4c(s3)C=Cc3cc(Cl)ccc3C4c3cn(C)c(=O)[nH]c3=S)=[N+]1[B-]2(F)F` (configuration not stated), the Kd in [4] was 12300 nM. Moreover, the outcome in series [5] was Active.
